Measured values reported in ChEMBL document CHEMBL3352689 (J Med Chem, 2014).
In brackets after ≈: the same amount, converted by molar mass.

Columns and labels:
Liver microsome = assay: Metabolic stability in rat liver microsomes; format: ADME
Procedure, shortened: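 The free acid was incubated with hepatic microsomes of each species. Stability is reported as clearance in μL/min/mg microsomal protein.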

[1] = Solubility of the compound in water; format: physicochemical; conditions: buffer
[2] = target: Voltage-gated inwardly rectifying potassium channel KCNH2 (Homo sapiens, UniProt Q12809); assay: Inhibition of human ERG
Sequence of Voltage-gated inwardly rectifying potassium channel KCNH2 (Q12809 whole entry): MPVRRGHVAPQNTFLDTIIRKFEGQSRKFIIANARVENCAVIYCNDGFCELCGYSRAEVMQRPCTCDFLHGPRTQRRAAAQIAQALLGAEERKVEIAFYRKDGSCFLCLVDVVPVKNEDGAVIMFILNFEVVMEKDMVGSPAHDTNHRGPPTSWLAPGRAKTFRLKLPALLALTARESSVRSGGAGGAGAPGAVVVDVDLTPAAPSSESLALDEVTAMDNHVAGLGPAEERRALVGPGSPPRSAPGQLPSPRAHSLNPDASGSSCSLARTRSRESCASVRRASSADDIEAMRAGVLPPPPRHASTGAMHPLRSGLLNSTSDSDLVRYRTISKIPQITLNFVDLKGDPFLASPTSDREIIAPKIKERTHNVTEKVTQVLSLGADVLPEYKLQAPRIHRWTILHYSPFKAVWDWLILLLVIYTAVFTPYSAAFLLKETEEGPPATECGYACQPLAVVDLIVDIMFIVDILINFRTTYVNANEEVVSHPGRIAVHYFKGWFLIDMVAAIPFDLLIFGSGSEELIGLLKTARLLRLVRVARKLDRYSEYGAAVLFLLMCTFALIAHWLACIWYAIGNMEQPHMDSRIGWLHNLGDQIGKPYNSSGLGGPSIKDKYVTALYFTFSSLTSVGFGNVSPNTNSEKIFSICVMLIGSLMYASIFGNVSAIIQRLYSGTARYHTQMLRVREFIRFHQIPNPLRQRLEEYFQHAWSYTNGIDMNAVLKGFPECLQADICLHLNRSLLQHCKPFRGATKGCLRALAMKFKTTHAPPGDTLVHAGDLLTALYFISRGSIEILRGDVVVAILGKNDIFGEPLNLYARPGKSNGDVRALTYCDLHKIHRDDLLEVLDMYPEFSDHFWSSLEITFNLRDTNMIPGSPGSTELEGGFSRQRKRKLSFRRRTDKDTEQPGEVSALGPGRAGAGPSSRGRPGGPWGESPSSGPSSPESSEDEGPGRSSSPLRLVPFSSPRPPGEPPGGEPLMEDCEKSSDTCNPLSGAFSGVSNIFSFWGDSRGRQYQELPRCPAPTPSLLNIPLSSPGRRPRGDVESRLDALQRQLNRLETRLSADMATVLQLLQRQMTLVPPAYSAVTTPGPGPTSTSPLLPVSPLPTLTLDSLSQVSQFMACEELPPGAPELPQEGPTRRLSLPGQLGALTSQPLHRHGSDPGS

[3] = Solubility of the compound in Britton-Robinson buffer at pH 7; format: physicochemical
[4] = target: 72 kDa type IV collagenase (Homo sapiens, UniProt P08253); assay: Inhibition of human recombinant MMP2 using Cy3-PLGLK(Cy5Q)AR-NH2 as substrate after 40 mins by spectrofluorimetry
Sequence of 72 kDa type IV collagenase (P08253 whole entry, the tested form may be a part): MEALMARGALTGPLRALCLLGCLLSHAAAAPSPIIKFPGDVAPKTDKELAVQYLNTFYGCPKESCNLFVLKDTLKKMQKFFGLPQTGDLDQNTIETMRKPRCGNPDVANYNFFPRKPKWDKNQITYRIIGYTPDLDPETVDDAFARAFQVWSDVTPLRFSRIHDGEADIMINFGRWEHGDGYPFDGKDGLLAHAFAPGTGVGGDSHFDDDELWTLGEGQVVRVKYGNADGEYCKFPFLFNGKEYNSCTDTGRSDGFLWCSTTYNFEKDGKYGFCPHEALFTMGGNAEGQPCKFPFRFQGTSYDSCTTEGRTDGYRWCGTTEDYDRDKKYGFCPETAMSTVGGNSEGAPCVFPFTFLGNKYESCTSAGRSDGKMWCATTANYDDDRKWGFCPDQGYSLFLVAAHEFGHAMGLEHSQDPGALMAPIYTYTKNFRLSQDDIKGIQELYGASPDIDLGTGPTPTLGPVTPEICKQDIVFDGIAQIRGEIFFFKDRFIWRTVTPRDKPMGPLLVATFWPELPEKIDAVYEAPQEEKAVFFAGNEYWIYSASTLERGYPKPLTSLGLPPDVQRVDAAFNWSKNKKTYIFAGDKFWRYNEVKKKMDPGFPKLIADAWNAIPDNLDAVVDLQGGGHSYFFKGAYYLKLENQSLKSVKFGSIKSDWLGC

[5] = target: Disintegrin and metalloproteinase domain-containing protein 17 (Homo sapiens, UniProt P78536); assay: Inhibition of human recombinant TACE using Cy3-PLAQAV(Cy5Q-L-2,3-diaminopropionic acid)-RSSSRNH2 as substrate after 40 mins by spectrofluorimetry
Sequence of Disintegrin and metalloproteinase domain-containing protein 17 (P78536 whole entry, the tested form may be a part): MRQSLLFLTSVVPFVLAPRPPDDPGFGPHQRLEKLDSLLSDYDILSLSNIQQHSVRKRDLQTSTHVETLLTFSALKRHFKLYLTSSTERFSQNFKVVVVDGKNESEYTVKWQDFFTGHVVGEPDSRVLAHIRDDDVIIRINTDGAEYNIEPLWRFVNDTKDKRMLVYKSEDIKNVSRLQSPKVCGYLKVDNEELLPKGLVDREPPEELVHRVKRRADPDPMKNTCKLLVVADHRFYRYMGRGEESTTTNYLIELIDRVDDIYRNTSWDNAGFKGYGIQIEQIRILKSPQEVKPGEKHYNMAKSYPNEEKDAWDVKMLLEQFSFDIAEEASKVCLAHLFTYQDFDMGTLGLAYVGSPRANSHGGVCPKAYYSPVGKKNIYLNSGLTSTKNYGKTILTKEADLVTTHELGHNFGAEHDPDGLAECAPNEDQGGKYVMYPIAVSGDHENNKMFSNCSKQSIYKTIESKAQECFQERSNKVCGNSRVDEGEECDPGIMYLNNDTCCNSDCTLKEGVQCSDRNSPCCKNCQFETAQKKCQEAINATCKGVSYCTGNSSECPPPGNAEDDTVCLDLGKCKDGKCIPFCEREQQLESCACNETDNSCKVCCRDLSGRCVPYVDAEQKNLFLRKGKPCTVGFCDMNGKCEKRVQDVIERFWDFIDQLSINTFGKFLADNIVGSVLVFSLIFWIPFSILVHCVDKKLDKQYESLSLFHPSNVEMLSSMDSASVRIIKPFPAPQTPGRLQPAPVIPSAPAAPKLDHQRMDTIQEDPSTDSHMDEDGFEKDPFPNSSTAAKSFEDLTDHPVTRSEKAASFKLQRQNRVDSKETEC

Collagenase 3 = Collagenase 3 (Homo sapiens, UniProt P45452); assay: Inhibition of human recombinant MMP13 using Cy3-PLGLK(Cy5Q)AR-NH2 as substrate after 40 mins by spectrofluorimetry
Rattus norvegicus = assay: Intrinsic clearance in iv dosed rat; format: ADME, organism-based; conditions: in vivo
[6] = Inhibition of cytochrome P450 (unknown origin); format: ADME; conditions: human
[7] = target: Matrix metalloproteinase-14 (Homo sapiens, UniProt P50281); assay: Inhibition of human recombinant GST-tagged MMP14 using Cy3-PLGLK(Cy5Q)AR-NH2 as substrate after 40 mins by spectrofluorimetry
Matrilysin = target: T1, Matrilysin (Homo sapiens, UniProt P09237); assay: Inhibition of human recombinant MMP7 using Cy3-PLGLK(Cy5Q)AR-NH2 as substrate after 40 mins by spectrofluorimetry
T1 sequence (P09237 whole entry): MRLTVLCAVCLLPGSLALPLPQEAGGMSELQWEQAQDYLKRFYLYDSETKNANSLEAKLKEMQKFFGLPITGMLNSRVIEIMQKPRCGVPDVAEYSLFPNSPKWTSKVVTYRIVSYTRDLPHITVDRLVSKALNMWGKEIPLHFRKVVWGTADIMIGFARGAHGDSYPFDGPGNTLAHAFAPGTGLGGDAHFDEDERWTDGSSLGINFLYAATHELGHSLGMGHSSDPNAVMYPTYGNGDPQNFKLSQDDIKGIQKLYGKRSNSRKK

Interstitial collagenase = target: T2, Interstitial collagenase (Homo sapiens, UniProt P03956); assay: Inhibition of human recombinant MMP1 using Cy3-PLGLK(Cy5Q)AR-NH2 as substrate after 40 mins by spectrofluorimetry
T2 sequence (P03956 whole entry): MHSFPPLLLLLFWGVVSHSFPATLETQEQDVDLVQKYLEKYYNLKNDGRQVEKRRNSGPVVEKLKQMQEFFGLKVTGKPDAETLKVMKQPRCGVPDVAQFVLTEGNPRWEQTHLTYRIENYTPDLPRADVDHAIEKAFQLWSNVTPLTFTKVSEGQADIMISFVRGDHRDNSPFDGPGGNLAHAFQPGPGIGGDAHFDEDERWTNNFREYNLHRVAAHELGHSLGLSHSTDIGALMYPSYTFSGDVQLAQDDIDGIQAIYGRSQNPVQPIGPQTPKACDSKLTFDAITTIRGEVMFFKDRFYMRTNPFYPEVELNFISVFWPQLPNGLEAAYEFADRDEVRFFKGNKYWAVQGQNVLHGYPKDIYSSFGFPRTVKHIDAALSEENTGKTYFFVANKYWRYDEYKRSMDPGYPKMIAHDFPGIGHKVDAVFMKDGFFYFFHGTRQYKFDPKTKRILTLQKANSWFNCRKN
Procedure, shortened: (§1)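 Human recombinant pro-enzymes were activated with 1 mM APMA at 37 °C, for 2 h (MMP-1) or 18 h (MMP-3). Reactions were stopped with EDTA and read at […] nm. Activity was scaled to no-inhibitor and EDTA controls, and IC50 obtained by iterative fitting.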

[8] = target: Matrix metalloproteinase-9 (Homo sapiens, UniProt P14780); assay: Inhibition of human recombinant MMP9 using Cy3-PLGLK(Cy5Q)AR-NH2 as substrate after 40 mins by spectrofluorimetry
Sequence of Matrix metalloproteinase-9 (P14780 whole entry): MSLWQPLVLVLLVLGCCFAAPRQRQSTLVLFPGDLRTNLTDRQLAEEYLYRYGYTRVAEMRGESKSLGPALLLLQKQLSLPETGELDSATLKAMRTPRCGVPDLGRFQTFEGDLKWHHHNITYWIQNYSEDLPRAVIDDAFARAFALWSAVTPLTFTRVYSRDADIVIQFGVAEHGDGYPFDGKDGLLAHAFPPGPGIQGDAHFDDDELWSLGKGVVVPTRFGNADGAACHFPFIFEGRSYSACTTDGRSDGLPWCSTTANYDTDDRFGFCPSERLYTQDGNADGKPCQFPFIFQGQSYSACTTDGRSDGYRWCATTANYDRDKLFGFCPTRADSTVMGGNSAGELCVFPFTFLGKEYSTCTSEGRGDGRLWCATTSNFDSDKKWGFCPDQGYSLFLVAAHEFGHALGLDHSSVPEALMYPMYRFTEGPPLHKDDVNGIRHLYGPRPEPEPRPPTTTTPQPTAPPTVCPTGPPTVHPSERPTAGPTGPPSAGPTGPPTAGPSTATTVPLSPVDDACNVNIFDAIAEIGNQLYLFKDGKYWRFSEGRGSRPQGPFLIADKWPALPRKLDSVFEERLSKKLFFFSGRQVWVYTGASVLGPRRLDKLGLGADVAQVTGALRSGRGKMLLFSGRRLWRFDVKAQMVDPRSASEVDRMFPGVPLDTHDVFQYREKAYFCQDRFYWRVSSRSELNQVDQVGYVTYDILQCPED

Stromelysin-1 = Stromelysin-1 (Homo sapiens, UniProt P08254); assay: Inhibition of human recombinant MMP3 using Cy3-PLGLK(Cy5Q)AR-NH2 as substrate after 40 mins by spectrofluorimetry; procedure, shortened: as §1
Sequence of Stromelysin-1 (P08254 whole entry): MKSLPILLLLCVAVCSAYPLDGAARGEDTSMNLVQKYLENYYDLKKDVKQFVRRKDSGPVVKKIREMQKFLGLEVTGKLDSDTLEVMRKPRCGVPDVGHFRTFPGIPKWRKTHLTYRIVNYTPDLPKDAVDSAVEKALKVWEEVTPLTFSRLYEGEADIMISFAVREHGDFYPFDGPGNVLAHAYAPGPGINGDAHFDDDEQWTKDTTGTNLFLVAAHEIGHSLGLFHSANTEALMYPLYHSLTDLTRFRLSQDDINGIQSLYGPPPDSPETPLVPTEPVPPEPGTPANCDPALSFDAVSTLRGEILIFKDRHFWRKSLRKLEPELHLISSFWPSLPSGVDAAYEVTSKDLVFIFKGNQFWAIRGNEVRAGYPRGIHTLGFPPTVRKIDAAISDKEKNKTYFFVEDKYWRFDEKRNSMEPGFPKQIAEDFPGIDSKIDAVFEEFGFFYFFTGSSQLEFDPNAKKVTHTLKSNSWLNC

[9] = Apparent permeability in human Caco2 cells; format: ADME, cell-based; conditions: Caco-2
Neutrophil collagenase = Neutrophil collagenase (Homo sapiens, UniProt P22894); assay: Inhibition of human recombinant MMP8 using Cy3-PLGLK(Cy5Q)AR-NH2 as substrate after 40 mins by spectrofluorimetry
Sequence of Neutrophil collagenase (P22894 whole entry): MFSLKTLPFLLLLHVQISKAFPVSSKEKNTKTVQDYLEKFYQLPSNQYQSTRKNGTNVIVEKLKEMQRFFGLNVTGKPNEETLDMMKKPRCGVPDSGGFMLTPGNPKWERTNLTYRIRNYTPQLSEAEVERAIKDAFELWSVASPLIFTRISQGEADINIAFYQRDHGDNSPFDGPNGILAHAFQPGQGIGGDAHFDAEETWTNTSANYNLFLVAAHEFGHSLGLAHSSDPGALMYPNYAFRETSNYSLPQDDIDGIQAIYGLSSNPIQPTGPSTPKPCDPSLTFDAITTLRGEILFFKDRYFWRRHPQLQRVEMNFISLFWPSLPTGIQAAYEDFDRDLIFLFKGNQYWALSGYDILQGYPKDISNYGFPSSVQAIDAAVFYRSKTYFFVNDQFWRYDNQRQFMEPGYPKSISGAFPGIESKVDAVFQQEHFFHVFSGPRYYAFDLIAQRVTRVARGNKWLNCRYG

Stromelysin-2 = Stromelysin-2 (Homo sapiens, UniProt P09238); assay: Inhibition of human recombinant MMP10 using Cy3-PLGLK(Cy5Q)AR-NH2 as substrate after 40 mins by spectrofluorimetry
Sequence of Stromelysin-2 (P09238 whole entry): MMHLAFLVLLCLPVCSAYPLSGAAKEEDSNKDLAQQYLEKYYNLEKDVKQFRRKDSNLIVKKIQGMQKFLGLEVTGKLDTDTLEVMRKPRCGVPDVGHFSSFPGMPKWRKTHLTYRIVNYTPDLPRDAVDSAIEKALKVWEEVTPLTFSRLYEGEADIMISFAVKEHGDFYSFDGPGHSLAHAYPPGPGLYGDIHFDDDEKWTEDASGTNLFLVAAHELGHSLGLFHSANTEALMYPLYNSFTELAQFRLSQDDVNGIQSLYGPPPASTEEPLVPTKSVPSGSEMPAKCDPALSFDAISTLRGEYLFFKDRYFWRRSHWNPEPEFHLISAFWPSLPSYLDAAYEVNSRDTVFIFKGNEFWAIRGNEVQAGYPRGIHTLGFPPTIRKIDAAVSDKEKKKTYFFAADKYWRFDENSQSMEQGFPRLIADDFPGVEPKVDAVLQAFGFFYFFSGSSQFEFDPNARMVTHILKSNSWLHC

- Microsomal clearance (Liver microsome): 70 µL/min/mg
- solubility [1]: Insoluble
- solubility [3]: 0.7 µg/mL (≈ 1.42 µM)
- IC50 [4]: 5.3 µM
- IC50 [5]: > 10 µM
- IC50 (Collagenase 3): 3.9 pM
- CL (Rattus norvegicus): 28.3 mL/min/kg
- inhibition (INH) [6]: Not Active
- IC50 [7]: > 10 µM
- IC50 (Matrilysin): > 10 µM
- IC50 (Interstitial collagenase): > 10 µM
- IC50 [8]: > 10 µM
- IC50 (Stromelysin-1): 4 µM
- Papp [9]: 4.77 ×10⁻⁶ cm/s
- IC50 (Neutrophil collagenase): 0.72 µM
- IC50 (Stromelysin-2): 0.16 µM
SMILES: COc1cccc(CNC(=O)c2nc3ccc(F)c(OCCc4ccc(C(=O)O)cc4)c3c(=O)[nH]2)c1
- inhibition (INH) [2]: Not Active
